Source: ChEMBL document CHEMBL3390837, “Bridged tetrahydroisoquinolines as selective NADPH oxidase 2 (Nox2) inhibitors” (Medchemcomm, 2013)

Columns and labels:
NADPH oxidase 4 = molecular target: T1, NADPH oxidase 4 (Homo sapiens, UniProt Q9NPH5); test: Inhibition of full length human NOX4 transfected in COS 22 cells assessed as inhibition of ROS generation by measuring H2O2 production by fluorescence assay; conditions: read-out: IC50
T1 sequence (Q9NPH5 whole entry): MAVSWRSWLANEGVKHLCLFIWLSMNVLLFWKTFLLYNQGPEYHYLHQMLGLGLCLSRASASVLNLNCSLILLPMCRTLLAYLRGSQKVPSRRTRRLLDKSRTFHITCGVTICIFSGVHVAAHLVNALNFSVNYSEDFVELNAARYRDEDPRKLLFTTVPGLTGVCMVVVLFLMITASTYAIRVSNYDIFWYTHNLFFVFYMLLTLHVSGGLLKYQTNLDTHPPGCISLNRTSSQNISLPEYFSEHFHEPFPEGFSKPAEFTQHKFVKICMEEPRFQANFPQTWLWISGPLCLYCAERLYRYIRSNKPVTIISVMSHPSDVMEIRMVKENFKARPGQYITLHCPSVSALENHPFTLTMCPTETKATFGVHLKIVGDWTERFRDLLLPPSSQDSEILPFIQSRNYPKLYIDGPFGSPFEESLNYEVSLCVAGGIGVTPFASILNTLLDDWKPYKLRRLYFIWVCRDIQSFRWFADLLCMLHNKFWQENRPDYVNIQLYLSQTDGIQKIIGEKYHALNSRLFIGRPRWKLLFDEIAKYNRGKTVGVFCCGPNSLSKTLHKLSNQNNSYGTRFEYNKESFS

[1] = Cytotoxicity against african green monkey COS7 cells expressing human p22phox assessed as cell viability at 25 to 50 uM after 15 mins by luminogenic assay; assay type: cell-based; conditions: chlorocebus aethiops, cos-7, 0.25 h
Method in brief: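 COS-22 cells plated at 2.5 x 10³ cells/well in OPTIMEM, exposed 15 min to compounds at various concentrations; dead-cell protease release read with luminogenic AAF peptide substrate, signal before and after digitonin used to derive % dead; reported as % live cells (100 − % dead) per well.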

[2] = molecular target: Xanthine dehydrogenase/oxidase (Bos taurus, UniProt P80457); test: Inhibition of bovine milk xanthine oxidase assessed as hypoxanthine-stimulated ROS generation by measuring H2O2 production at 25 to 50 uM by fluorescence assay; conditions: cattle
Chain of Xanthine dehydrogenase/oxidase (P80457 whole entry): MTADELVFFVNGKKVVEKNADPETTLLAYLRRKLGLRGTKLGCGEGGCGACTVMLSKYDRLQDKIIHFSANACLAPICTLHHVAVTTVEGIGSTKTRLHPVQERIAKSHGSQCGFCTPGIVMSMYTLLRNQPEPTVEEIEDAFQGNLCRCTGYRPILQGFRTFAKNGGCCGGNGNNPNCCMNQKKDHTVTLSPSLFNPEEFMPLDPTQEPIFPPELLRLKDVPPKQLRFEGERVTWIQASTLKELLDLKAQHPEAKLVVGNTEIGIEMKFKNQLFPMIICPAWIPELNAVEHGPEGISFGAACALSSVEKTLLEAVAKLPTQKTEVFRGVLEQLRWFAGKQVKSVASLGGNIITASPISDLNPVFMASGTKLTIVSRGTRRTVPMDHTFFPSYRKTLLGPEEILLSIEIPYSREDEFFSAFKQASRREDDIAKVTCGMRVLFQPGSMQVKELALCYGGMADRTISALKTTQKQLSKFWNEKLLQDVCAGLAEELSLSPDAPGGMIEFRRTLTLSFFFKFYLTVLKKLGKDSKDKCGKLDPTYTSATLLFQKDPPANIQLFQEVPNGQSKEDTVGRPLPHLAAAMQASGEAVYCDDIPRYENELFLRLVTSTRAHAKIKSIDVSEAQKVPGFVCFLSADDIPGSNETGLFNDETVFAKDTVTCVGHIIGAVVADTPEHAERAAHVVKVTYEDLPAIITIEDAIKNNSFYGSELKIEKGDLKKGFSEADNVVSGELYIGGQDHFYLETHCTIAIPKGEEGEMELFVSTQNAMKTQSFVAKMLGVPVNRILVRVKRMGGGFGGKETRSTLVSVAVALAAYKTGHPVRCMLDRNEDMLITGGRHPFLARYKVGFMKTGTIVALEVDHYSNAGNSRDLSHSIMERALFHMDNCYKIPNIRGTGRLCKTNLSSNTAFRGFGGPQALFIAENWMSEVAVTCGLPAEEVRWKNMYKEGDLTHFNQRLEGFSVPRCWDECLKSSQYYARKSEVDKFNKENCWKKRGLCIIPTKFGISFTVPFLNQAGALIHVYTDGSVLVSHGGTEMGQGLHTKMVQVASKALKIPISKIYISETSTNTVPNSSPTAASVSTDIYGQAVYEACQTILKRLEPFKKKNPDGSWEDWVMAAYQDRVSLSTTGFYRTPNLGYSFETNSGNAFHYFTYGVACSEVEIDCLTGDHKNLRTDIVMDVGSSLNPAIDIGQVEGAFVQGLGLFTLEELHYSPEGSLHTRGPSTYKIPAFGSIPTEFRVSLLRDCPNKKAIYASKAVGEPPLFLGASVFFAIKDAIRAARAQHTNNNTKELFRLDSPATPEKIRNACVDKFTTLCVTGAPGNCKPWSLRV

IC50 (NADPH oxidase 4): > 100 µM | inhibition (INH) [2]: Not Active
Structure (SMILES): C=C(C)C[C@@H]1N[C@H]2CC(C)(C)[C@@H]1c1c(Br)cccc12 (racemic)
Activity [1]: Non-toxic
